Results reported in ChEMBL document CHEMBL5608193, “Discovery of bivalent small molecule degraders of cyclin-dependent kinase 7 (CDK7)” (Eur J Med Chem, 2024).
Activity calls are given as the source filed them. The rule behind the calls is not given here.

How the values were obtained:
CDK7/Cyclin H/MNAT1 [1] = target: T1, CDK7/Cyclin H/MNAT1 (Homo sapiens, UniProt P50613); experiment: Inhibition of CDK7/CycH/MNAT1 (unknown origin) assessed as change in TR-FRET ratio using Cdk7/9tide as substrate and ATP by in vitro Adapta Eu kinase assay; assay type: protein-complex assay
T1 sequence (P51946 whole entry): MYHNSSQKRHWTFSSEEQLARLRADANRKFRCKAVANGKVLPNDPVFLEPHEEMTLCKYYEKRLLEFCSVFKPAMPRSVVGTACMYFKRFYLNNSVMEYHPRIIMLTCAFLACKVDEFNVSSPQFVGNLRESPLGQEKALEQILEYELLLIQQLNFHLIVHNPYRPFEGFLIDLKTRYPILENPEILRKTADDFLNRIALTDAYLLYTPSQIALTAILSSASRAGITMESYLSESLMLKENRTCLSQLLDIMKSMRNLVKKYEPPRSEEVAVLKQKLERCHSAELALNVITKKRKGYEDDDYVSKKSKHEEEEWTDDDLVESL
T1 sequence (P50613 whole entry): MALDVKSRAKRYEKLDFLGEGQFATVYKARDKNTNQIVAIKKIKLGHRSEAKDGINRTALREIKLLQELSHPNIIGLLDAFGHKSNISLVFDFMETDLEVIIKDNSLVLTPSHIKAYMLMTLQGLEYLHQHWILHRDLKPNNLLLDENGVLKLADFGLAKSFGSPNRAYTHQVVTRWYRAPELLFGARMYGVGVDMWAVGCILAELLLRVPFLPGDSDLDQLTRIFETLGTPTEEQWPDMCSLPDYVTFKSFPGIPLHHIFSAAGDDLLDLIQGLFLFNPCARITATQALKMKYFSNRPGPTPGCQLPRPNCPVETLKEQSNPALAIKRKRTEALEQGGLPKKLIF
T1 sequence (P51948 whole entry, further chain): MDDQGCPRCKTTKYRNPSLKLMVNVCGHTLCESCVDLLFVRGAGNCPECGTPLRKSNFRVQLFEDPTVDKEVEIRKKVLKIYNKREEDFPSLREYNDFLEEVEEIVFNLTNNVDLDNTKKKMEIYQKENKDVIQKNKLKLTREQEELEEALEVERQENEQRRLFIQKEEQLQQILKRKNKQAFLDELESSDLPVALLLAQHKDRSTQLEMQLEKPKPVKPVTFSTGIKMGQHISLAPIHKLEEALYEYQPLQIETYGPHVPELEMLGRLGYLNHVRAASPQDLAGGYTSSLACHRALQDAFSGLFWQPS
Summary of the method: (§1)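 Adapta Eu kinase assay run at ThermoFisher on CDK7/Cyclin H/MNAT1 with ATP at Km.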

[2] = target: T2, Protein cereblon/Cyclin-dependent kinase 7 (Homo sapiens) (UniProt P50613+Q96SW2); experiment: PROTAC activity at CDK7/CRBN in human Jurkat cells assessed as degradation of CDK7 at 1 uM measured after 16 hrs incubation by immunoblot analysis; assay type: cell-based
T2 sequence (P50613 whole entry, looked up): as the sequence (P50613 whole entry) above
T2 sequence (Q96SW2 whole entry, looked up): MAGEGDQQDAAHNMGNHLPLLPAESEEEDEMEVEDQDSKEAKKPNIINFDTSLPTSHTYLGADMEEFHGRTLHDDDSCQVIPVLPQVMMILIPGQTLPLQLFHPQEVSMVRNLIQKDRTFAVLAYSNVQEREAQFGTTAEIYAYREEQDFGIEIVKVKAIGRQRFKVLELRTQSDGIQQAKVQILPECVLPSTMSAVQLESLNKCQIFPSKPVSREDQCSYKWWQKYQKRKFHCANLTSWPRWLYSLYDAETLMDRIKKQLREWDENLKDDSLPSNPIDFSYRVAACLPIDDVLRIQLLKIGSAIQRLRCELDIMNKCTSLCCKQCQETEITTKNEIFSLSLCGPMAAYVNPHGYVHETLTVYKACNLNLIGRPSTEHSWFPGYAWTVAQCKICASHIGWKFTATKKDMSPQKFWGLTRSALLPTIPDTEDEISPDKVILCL
Summary of the method: (§2)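 Jurkat cells exposed to CRBN-recruiting bivalent compounds at 0.1 or 1 μM for 16 h. Lysed in RIPA with protease/phosphatase inhibitors, BCA-normalized, run on 4–20% SDS-PAGE and blotted to nitrocellulose. Probed with anti-CDK7 (1:1000) and β-actin (1:5000) overnight at 4 °C, IRDye secondaries, near-infrared imaging.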

[3] = target: T2, Protein cereblon/Cyclin-dependent kinase 7 (Homo sapiens); experiment: PROTAC activity at CDK7/CRBN in human Jurkat cells assessed as degradation of CDK7 at 0.1 uM measured after 16 hrs incubation by immunoblot analysis; assay type: cell-based; summary of the method: as §2
[4] = target: T3, von Hippel-Lindau disease tumor suppressor/Cyclin-dependent kinase 7 (Homo sapiens) (UniProt P50613+P40337); experiment: PROTAC activity at CDK7/VHL in human Jurkat cells assessed as degradation of CDK7 at 1 uM measured after 16 hrs incubation by immunoblot analysis relative to control; assay type: cell-based
T3 sequence (P40337 whole entry, looked up): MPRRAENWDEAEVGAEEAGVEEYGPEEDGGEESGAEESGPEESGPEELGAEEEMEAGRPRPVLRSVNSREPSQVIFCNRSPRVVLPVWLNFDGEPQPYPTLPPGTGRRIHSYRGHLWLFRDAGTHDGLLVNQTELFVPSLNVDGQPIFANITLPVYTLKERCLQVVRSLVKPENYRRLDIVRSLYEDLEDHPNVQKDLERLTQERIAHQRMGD
T3 sequence (P50613 whole entry, looked up): as the sequence (P50613 whole entry) above
Summary of the method: (§3)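 Jurkat cells given VHL-recruiting compounds at 0.1 or 1 μM for 16 h. RIPA lysis, BCA normalization, 4–20% SDS-PAGE, nitrocellulose transfer. CDK7 (1:1000) and β-actin probed overnight at 4 °C, IRDye secondaries, Odyssey detection. Quantified against control, mean ± SEM from three independent biological replicates.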

[5] = target: T3, von Hippel-Lindau disease tumor suppressor/Cyclin-dependent kinase 7 (Homo sapiens); experiment: PROTAC activity at CDK7/VHL in human Jurkat cells assessed as degradation of CDK7 at 0.1 uM measured after 16 hrs incubation by immunoblot analysis relative to control; assay type: cell-based; summary of the method: as §3
CDK7/Cyclin H/MNAT1 [6] = target: T1, CDK7/Cyclin H/MNAT1; experiment: Inhibition of recombinant GST-tagged CDK7/CycH/MAT1 (unknown origin) extracted from baculo-virus infected Sf9 insect cells assessed as inhibition constant using ATP containing 32P measured after 15 mins by Beckman liquid scintillation counter analysis; assay type: cell-free
SU-DHL-5 = experiment: Antiproliferative activity against human SU-DHL-5 cells assessed as cell viability measured after 72 hrs by CellTiter-Glo assay; assay type: functional, cell-based; conditions: SU-DHL-5, 72 h
Summary of the method: (§4)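 Cells grown in RPMI 1640 with 10% heat-inactivated FBS and penicillin/streptomycin at 37 °C, 5% CO2, mycoplasma-negative. Seeded at 10^4/ml. Compounds dispensed digitally from 10 mM or 1 mM DMSO stocks, DMSO equalized, triplicate wells. After 72 h, CellTiter-Glo added for 10–15 min at room temperature and luminescence read.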

CDK7/Cyclin H/MNAT1 [7] = target: T1, CDK7/Cyclin H/MNAT1; experiment: Inhibition of CDK7/CycH/MAT1 (unknown origin); design: species or system Sf9; summary of the method: as §1
Jurkat = experiment: Antiproliferative activity against human Jurkat cells assessed as cell viability measured after 72 hrs by CellTiter-Glo assay; assay type: functional, cell-based; summary of the method: as §4
A549 = experiment: Antiproliferative activity against human A549 cells assessed as cell viability measured after 72 hrs by CellTiter-Glo assay; assay type: functional, cell-based; conditions: A549, 72 h; summary of the method: as §4
OVCAR-3 = experiment: Antiproliferative activity against human OVCAR-3 cells assessed as cell viability measured after 72 hrs by CellTiter-Glo assay; assay type: functional, cell-based; conditions: OVCAR-3, 72 h; summary of the method: as §4
MOLT-4 = experiment: Antiproliferative activity against human MOLT-4 cells assessed as cell viability measured after 72 hrs by CellTiter-Glo assay; assay type: functional, cell-based; conditions: MOLT-4, 72 h; summary of the method: as §4

| SMILES | IC50 (CDK7/Cyclin H/MNAT1 [1]) [nM] | Activity [2] | Activity [3] | Activity [4] | Activity [5] | other results |
| --- | --- | --- | --- | --- | --- | --- |
| Cc1ncsc1-c1ccc([C@H](C)NC(=O)[C@@H]2C[C@@H](O)CN2C(=O)[C@@H](NC(=O)CCOCCOCCNC(=O)c2ccc(C(=O)Nc3n[nH]c4c3CN(C(=O)N[C@H](CN(C)C)c3ccccc3)C4)cc2)C(C)(C)C)cc1 | 7.6 |  |  | Active | Active |  |
| Cc1ncsc1-c1ccc([C@H](C)NC(=O)[C@@H]2C[C@@H](O)CN2C(=O)[C@@H](NC(=O)CCCCCNC(=O)c2ccc(C(=O)Nc3n[nH]c4c3CN(C(=O)N[C@H](CN(C)C)c3ccccc3)C4(C)C)cc2)C(C)(C)C)cc1 | 8.1 |  |  | Active | Active |  |
| Cc1ncsc1-c1ccc([C@H](C)NC(=O)[C@@H]2C[C@@H](O)CN2C(=O)[C@@H](NC(=O)CCOCCNC(=O)c2ccc(C(=O)Nc3n[nH]c4c3CN(C(=O)N[C@H](CN(C)C)c3ccccc3)C4(C)C)cc2)C(C)(C)C)cc1 | 11.1 |  |  | Active | Active |  |
| C=CC(=O)Nc1ccc(C(=O)Nc2n[nH]c3c2CN(C(=O)N[C@@H](CN(C)C)c2ccccc2)C3(C)C)cc1 |  |  |  |  |  | Ki (CDK7/Cyclin H/MNAT1 [6]): 2.2 nM |
| Cc1ncsc1-c1ccc([C@H](C)NC(=O)[C@@H]2C[C@@H](O)CN2C(=O)[C@@H](NC(=O)CCCCOc2ccc(C(=O)Nc3n[nH]c4c3CN(C(=O)N[C@H](CN(C)C)c3ccccc3)C4(C)C)cc2)C(C)(C)C)cc1 | 12.6 |  |  | Active | Active |  |
| Cc1ncsc1-c1ccc(CNC(=O)C2[C@@H](O)CCN2C(=O)C(NC(=O)C2(F)CC2)C(C)(C)C)c(OCCOCCOCCNC(=O)c2ccc(C(=O)Nc3n[nH]c4c3CN(C(=O)N[C@H](CN(C)C)c3ccccc3)C4(C)C)cc2)c1 (some centres not stated) | 13.4 |  |  | Active | Active |  |
| Cc1ncsc1-c1ccc([C@H](C)NC(=O)[C@@H]2C[C@@H](O)CN2C(=O)[C@@H](NC(=O)CCCCCc2ccc(C(=O)Nc3n[nH]c4c3CN(C(=O)N[C@H](CN(C)C)c3ccccc3)C4(C)C)cc2)C(C)(C)C)cc1 |  |  |  | Active | Active |  |
| CN(C)C[C@@H](NC(=O)N1Cc2c(NC(=O)c3ccc(C(=O)NCCOCCOCCOCCNc4cccc5c4C(=O)N(C4CCC(=O)NC4=O)C5=O)cc3)n[nH]c2C1(C)C)c1ccccc1 (some centres not stated) | 17.7 | inactive | inactive |  |  |  |
| Cc1ncsc1-c1ccc([C@H](C)NC(=O)[C@@H]2C[C@@H](O)CN2C(=O)[C@@H](NC(=O)CCNC(=O)c2ccc(C(=O)Nc3n[nH]c4c3CN(C(=O)N[C@H](CN(C)C)c3ccccc3)C4(C)C)cc2)C(C)(C)C)cc1 | 8.7 |  |  | Active | Active |  |
| CCC(=O)Nc1ccc(C(=O)Nc2n[nH]c3c2CN(C(=O)N[C@@H](CN(C)C)c2ccccc2)C3(C)C)cc1 |  |  |  |  |  | IC50 (SU-DHL-5): 176 nM; IC50 (CDK7/Cyclin H/MNAT1 [7]): 6.8 nM; IC50 (Jurkat): 1190 nM; IC50 (A549): 1630 nM; IC50 (OVCAR-3): 896 nM; IC50 (MOLT-4): 598 nM |
| Cc1ncsc1-c1ccc([C@H](C)NC(=O)[C@@H]2C[C@@H](O)CN2C(=O)[C@@H](NC(=O)CCCNC(=O)c2ccc(C(=O)Nc3n[nH]c4c3CN(C(=O)N[C@H](CN(C)C)c3ccccc3)C4(C)C)cc2)C(C)(C)C)cc1 | 5.6 |  |  | Active | Active |  |
| CC(=O)N[C@H](C(=O)N1C[C@H](O)C[C@H]1C(=O)N[C@@H](C)c1ccc(-c2scnc2C(=O)NCCCCCNC(=O)c2ccc(C(=O)Nc3n[nH]c4c3CN(C(=O)N[C@H](CN(C)C)c3ccccc3)C4(C)C)cc2)cc1)C(C)(C)C | 8.6 |  |  | Active | Active |  |

The next lines start with results.

| IC50 (CDK7/Cyclin H/MNAT1 [1]) [nM] | Activity [2] | Activity [3] | Activity [4] | Activity [5] | SMILES | other results |
| --- | --- | --- | --- | --- | --- | --- |
| 13.3 | inactive | inactive |  |  | CN(C)C[C@@H](NC(=O)N1Cc2c(NC(=O)c3ccc(C(=O)NCCCCC#Cc4cccc5c4C(=O)N(C4CCC(=O)NC4=O)C5=O)cc3)n[nH]c2C1(C)C)c1ccccc1 (some centres not stated) |  |
| 11.3 | inactive | inactive |  |  | CN(C)C[C@@H](NC(=O)N1Cc2c(NC(=O)c3ccc(C(=O)NCCOCCNc4cccc5c4C(=O)N(C4CCC(=O)NC4=O)C5=O)cc3)n[nH]c2C1(C)C)c1ccccc1 (some centres not stated) |  |
| 34.4 | inactive | inactive |  |  | CN(C)C[C@@H](NC(=O)N1Cc2c(NC(=O)c3ccc(C(=O)NCCCCCCCCOc4cccc5c4C(=O)N(C4CCC(=O)NC4=O)C5=O)cc3)n[nH]c2C1(C)C)c1ccccc1 (some centres not stated) |  |
| 9.2 | inactive | inactive |  |  | CN(C)C[C@@H](NC(=O)N1Cc2c(NC(=O)c3ccc(C(=O)NCCCCCOc4cccc5c4C(=O)N(C4CCC(=O)NC4=O)C5=O)cc3)n[nH]c2C1(C)C)c1ccccc1 (some centres not stated) |  |
| 6.7 | inactive | inactive |  |  | CN(C)C[C@@H](NC(=O)N1Cc2c(NC(=O)c3ccc(C(=O)NCCNc4cccc5c4C(=O)N(C4CCC(=O)NC4=O)C5=O)cc3)n[nH]c2C1(C)C)c1ccccc1 (some centres not stated) |  |
| 9.4 | inactive | inactive |  |  | CN(C)C[C@@H](NC(=O)N1Cc2c(NC(=O)c3ccc(C(=O)NCCCCCCNc4cccc5c4C(=O)N(C4CCC(=O)NC4=O)C5=O)cc3)n[nH]c2C1(C)C)c1ccccc1 (some centres not stated) |  |
| 6.4 | inactive | inactive |  |  | CN(C)C[C@@H](NC(=O)N1Cc2c(NC(=O)c3ccc(C(=O)NCCOCCOCCNc4cccc5c4C(=O)N(C4CCC(=O)NC4=O)C5=O)cc3)n[nH]c2C1(C)C)c1ccccc1 (some centres not stated) |  |
